# Assay results: ChEMBL document CHEMBL4689842, “EUbOPEN Chemogenomics Library wave 1” (2021)
# System: HEK-293T
# Experiment: Multiplex assay against HEK293T;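 for Population Tubulin-Different-Phenotype (%): share of the cells with healthy nuclei that show this phenotype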
# Format: toxicity, cell-based
# Details: human
# Procedure, shortened: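 Live cells were stained at seeding with Hoechst33342, BioTracker Green Microtubule Cytoskeleton Dye, MitoTracker Red and Annexin V Alexa Fluor 680. Following compound addition, they were imaged on a CQ1 microscope at 37°C and 5% CO2 and gated by CellPathfinder machine learning into Hoechst high-intensity objects or normal cells, with normal cells split into healthy, pyknosed or fragmented nuclei and pyknosed cells into mitotic or apoptotic. Tubulin, mitochondrial-mass and membrane-permeability phenotypes are per cents of healthy-nucleus cells.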
# [1] = 12 h, 1 µM, compound concentration 1 uM, replicate 1
# [2] = 12 h, 1 µM, compound concentration 1 uM, replicate 2
# [3] = 12 h, 10 µM, compound concentration 10 uM, replicate 1
# [4] = 12 h, 10 µM, compound concentration 10 uM, replicate 2
# [5] = 24 h, 1 µM, compound concentration 1 uM, replicate 1
# [6] = 24 h, 1 µM, compound concentration 1 uM, replicate 2
# [7] = 24 h, 10 µM, compound concentration 10 uM, replicate 1
# [8] = 24 h, 10 µM, compound concentration 10 uM, replicate 2
# [9] = 48 h, 1 µM, compound concentration 1 uM, replicate 1
# [10] = 48 h, 1 µM, compound concentration 1 uM, replicate 2
# [11] = 48 h, 10 µM, compound concentration 10 uM, replicate 1
# [12] = 48 h, 10 µM, compound concentration 10 uM, replicate 2
smiles,measurement,setting,value
CCCn1c(=O)c2[nH]c(-c3cnn(Cc4cccc(C(F)(F)F)c4)c3)nc2n(CC)c1=O [GS 6201],Population Apoptotic (%),[1],48%
same,Population Fragmented Nuclei (%),[1],14%
same,Population Healthy Nuclei (%),[1],15%
same,Population Hoechst High Intensity Objects (%),[1],18%
same,Population Membrane Permeable-Phenotype (%),[1],2%
same,Population Mitochondria Different-Phenotype (%),[1],83%
same,Population Mitotic Cells (%),[1],51%
same,Population Normal (%),[1],81%
same,Population Pyknosed Nuclei (%),[1],69%
same,Population Tubulin-Different-Phenotype (%),[1],67%
same,Total Cell Count,[1],294
same,Population Apoptotic (%),[2],9%
same,Population Fragmented Nuclei (%),[2],7%
same,Population Healthy Nuclei (%),[2],43%
same,Population Hoechst High Intensity Objects (%),[2],5%
same,Population Membrane Permeable-Phenotype (%),[2],10%
same,Population Mitochondria Different-Phenotype (%),[2],9%
same,Population Mitotic Cells (%),[2],90%
same,Population Normal (%),[2],94%
same,Population Pyknosed Nuclei (%),[2],49%
same,Population Tubulin-Different-Phenotype (%),[2],22%
same,Total Cell Count,[2],239
same,Population Apoptotic (%),[3],46%
same,Population Fragmented Nuclei (%),[3],28%
same,Population Healthy Nuclei (%),[3],13%
same,Population Hoechst High Intensity Objects (%),[3],25%
same,Population Membrane Permeable-Phenotype (%),[3],0%
same,Population Mitochondria Different-Phenotype (%),[3],80%
same,Population Mitotic Cells (%),[3],53%
same,Population Normal (%),[3],74%
same,Population Pyknosed Nuclei (%),[3],58%
same,Population Tubulin-Different-Phenotype (%),[3],83%
same,Total Cell Count,[3],316
same,Population Apoptotic (%),[4],8%
same,Population Fragmented Nuclei (%),[4],4%
same,Population Healthy Nuclei (%),[4],45%
same,Population Hoechst High Intensity Objects (%),[4],2%
same,Population Membrane Permeable-Phenotype (%),[4],7%
same,Population Mitochondria Different-Phenotype (%),[4],25%
same,Population Mitotic Cells (%),[4],91%
same,Population Normal (%),[4],97%
same,Population Pyknosed Nuclei (%),[4],49%
same,Population Tubulin-Different-Phenotype (%),[4],31%
same,Total Cell Count,[4],325
same,Population Apoptotic (%),[5],52%
same,Population Fragmented Nuclei (%),[5],19%
same,Population Healthy Nuclei (%),[5],10%
same,Population Hoechst High Intensity Objects (%),[5],23%
same,Population Membrane Permeable-Phenotype (%),[5],0%
same,Population Mitochondria Different-Phenotype (%),[5],75%
same,Population Mitotic Cells (%),[5],47%
same,Population Normal (%),[5],76%
same,Population Pyknosed Nuclei (%),[5],70%
same,Population Tubulin-Different-Phenotype (%),[5],66%
same,Total Cell Count,[5],303
same,Population Apoptotic (%),[6],13%
same,Population Fragmented Nuclei (%),[6],5%
same,Population Healthy Nuclei (%),[6],64%
same,Population Hoechst High Intensity Objects (%),[6],1%
same,Population Membrane Permeable-Phenotype (%),[6],11%
same,Population Mitochondria Different-Phenotype (%),[6],12%
same,Population Mitotic Cells (%),[6],86%
same,Population Normal (%),[6],98%
same,Population Pyknosed Nuclei (%),[6],29%
same,Population Tubulin-Different-Phenotype (%),[6],28%
same,Total Cell Count,[6],288
same,Population Apoptotic (%),[7],47%
same,Population Fragmented Nuclei (%),[7],35%
same,Population Healthy Nuclei (%),[7],18%
same,Population Hoechst High Intensity Objects (%),[7],24%
same,Population Membrane Permeable-Phenotype (%),[7],4%
same,Population Mitochondria Different-Phenotype (%),[7],84%
same,Population Mitotic Cells (%),[7],52%
same,Population Normal (%),[7],75%
same,Population Pyknosed Nuclei (%),[7],46%
same,Population Tubulin-Different-Phenotype (%),[7],72%
same,Total Cell Count,[7],314
same,Population Apoptotic (%),[8],17%
same,Population Fragmented Nuclei (%),[8],3%
same,Population Healthy Nuclei (%),[8],63%
same,Population Hoechst High Intensity Objects (%),[8],1%
same,Population Membrane Permeable-Phenotype (%),[8],8%
same,Population Mitochondria Different-Phenotype (%),[8],17%
same,Population Mitotic Cells (%),[8],82%
same,Population Normal (%),[8],98%
same,Population Pyknosed Nuclei (%),[8],32%
same,Population Tubulin-Different-Phenotype (%),[8],35%
same,Total Cell Count,[8],424
same,Population Apoptotic (%),[9],55%
same,Population Fragmented Nuclei (%),[9],27%
same,Population Healthy Nuclei (%),[9],6%
same,Population Hoechst High Intensity Objects (%),[9],19%
same,Population Membrane Permeable-Phenotype (%),[9],0%
same,Population Mitochondria Different-Phenotype (%),[9],29%
same,Population Mitotic Cells (%),[9],44%
same,Population Normal (%),[9],80%
same,Population Pyknosed Nuclei (%),[9],65%
same,Population Tubulin-Different-Phenotype (%),[9],47%
same,Total Cell Count,[9],303
same,Population Apoptotic (%),[10],14%
same,Population Fragmented Nuclei (%),[10],5%
same,Population Healthy Nuclei (%),[10],81%
same,Population Hoechst High Intensity Objects (%),[10],3%
same,Population Membrane Permeable-Phenotype (%),[10],7%
same,Population Mitochondria Different-Phenotype (%),[10],3%
same,Population Mitotic Cells (%),[10],85%
same,Population Normal (%),[10],96%
same,Population Pyknosed Nuclei (%),[10],13%
same,Population Tubulin-Different-Phenotype (%),[10],12%
same,Total Cell Count,[10],506
same,Population Apoptotic (%),[11],53%
same,Population Fragmented Nuclei (%),[11],44%
same,Population Healthy Nuclei (%),[11],11%
same,Population Hoechst High Intensity Objects (%),[11],24%
same,Population Membrane Permeable-Phenotype (%),[11],0%
same,Population Mitochondria Different-Phenotype (%),[11],62%
same,Population Mitotic Cells (%),[11],46%
same,Population Normal (%),[11],75%
same,Population Pyknosed Nuclei (%),[11],44%
same,Population Tubulin-Different-Phenotype (%),[11],59%
same,Total Cell Count,[11],325
same,Population Apoptotic (%),[12],18%
same,Population Fragmented Nuclei (%),[12],5%
same,Population Healthy Nuclei (%),[12],83%
same,Population Hoechst High Intensity Objects (%),[12],4%
same,Population Membrane Permeable-Phenotype (%),[12],5%
same,Population Mitochondria Different-Phenotype (%),[12],8%
same,Population Mitotic Cells (%),[12],81%
same,Population Normal (%),[12],95%
same,Population Pyknosed Nuclei (%),[12],10%
same,Population Tubulin-Different-Phenotype (%),[12],31%
same,Total Cell Count,[12],739
